Screening results: PubChem, The Scripps Research Institute Molecular Screening Center
Most compounds without a hit are left out; they make up all but 2.7% or so of the library.
OX1R antag-1 – OX1R (human) antagonism; 330,000 tested, 1.8% active; inhibition, % at 6.6 µM; AID 485270; OX1R-expressing cells, FRET antagonist read-out; in the data active means inhibition mostly above about 38%, no sharp cut-off; inactive means mostly below about 40%;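 further: 0% = agonist challenge alone and 100% = reference antagonist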
OXTR potentiator – potentiators of human oxytocin receptor; P30559; activation, % at 3 µM; AID 2445; 320,000 tested, 0.061% active; CHO-OTR cells, Fluo-8 calcium fluorescence, potentiator mode; 0% = oxytocin EC15, 100% = EC100;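 active means activation above that plate's cutoff, the mean activation of tested compounds plus 3 SD, cut at about 6.6% in these data, passing the limit was not always enough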;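 further: 100% uses oxytocin at 75 nM as the full agonist control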
Target sequence (P30559 whole entry, looked up): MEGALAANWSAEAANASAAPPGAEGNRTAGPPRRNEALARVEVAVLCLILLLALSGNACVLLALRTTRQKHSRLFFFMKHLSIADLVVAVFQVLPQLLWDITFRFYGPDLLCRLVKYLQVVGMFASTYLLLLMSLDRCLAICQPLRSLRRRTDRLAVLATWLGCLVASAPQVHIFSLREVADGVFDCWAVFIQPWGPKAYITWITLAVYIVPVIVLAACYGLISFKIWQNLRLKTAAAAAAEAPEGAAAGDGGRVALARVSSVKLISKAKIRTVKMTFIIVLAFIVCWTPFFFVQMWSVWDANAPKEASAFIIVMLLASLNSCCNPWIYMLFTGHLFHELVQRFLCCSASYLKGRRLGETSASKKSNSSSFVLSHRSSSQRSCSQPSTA
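Replication – single well per compound, singlicate · Assay system – CHO cell line stably expressing human OTR · Timing – 6 min pre-incubation, 100 s read · Measure – normalized max/min fluorescence ratio, % activation · Doses – 3.0 µM, one dose · Detection – Fluo-8 calcium dye fluorescence · Probe or stimulus – oxytocin near EC15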
OXTR ag – human OXTR agonism; activation, % at 3 µM; AID 2435; CHO-OTR cells, Fluo-8 calcium fluorescence; normalized: DMSO 0%, oxytocin 100%; 320,000 tested, 0.32% active; P30559;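 active means activation above the mean of all tested compounds plus 3 SD, cutoff set per screening run, cut at about 20% in these data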;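 further: peak over basal fluorescence ratio from a 100 s FLIPR kinetic read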
V1R ag counter – counter-screen for oxytocin receptor agonists: human V1a receptor agonists | P37288 | CHO-V1R cells, Fluo-8 calcium fluorescence, agonist mode; 0% DMSO, 100% 3 nM vasopressin | activation, % at 3 µM | 320,000 tested, 0.25% active;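 active means activation above the mean activation of all tested compounds plus 3 SD, per screening run, cut at about 20% in these data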;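 further: signal is peak over basal fluorescence ratio across a 100 second FLIPR read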
CHO parental Ca – signal in parental CHO cells, OX1R antagonist counter-screen | parental CHO-K1, ATP-induced calcium, Fluo-8 fluorescence | inhibition, % at 5.6 µM | 330,000 tested, 0.63% active;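 active means inhibition above that plate's mean sample inhibition plus 3 SD, cut at about 26% in these data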;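 further: 0% = ATP-challenged DMSO wells and 100% = DMSO wells without ATP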
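Assay system – parental CHO cells · Reagent – ATP stimulus · Detection – intracellular calcium via Fluo-8 no-wash fluorescent dye · Evaluation – percent inhibition of ATP-evoked calcium rise, normalized to controls · Controls – ATP wells versus no-ATP DMSO wells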
OX1R antag-2 – blocks the human orexin 1 receptor; 330,000 tested, 0.43% active; inhibition, % at 5 µM; CHO/OX1R cells, Fluo-8 calcium fluorescence, orexin A; O43613;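 active means inhibition above its plate's threshold, mean inhibition of all tested compounds on the plate plus 3 SD, cut at about 37% in these data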;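 further: 0% = orexin A challenge wells and 100% = SB-334867-A antagonist wells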
OXTR agonist cf – confirmation of human oxytocin receptor agonists; shares compounds with OXTR ag; CHO-OTR cells, Fluo-8 calcium fluorescence, agonist; activation, % at 3 µM; 390 tested, 20% active; AID 434963;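 active means mean activation above about 20% derived from the earlier single-dose screen, limit read from the data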;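 further: peak over minimum fluorescence ratio per well during a 100 second FLIPR read; 0% = DMSO alone and 100% = oxytocin high control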
V1R ag counter 3x – activates V1a receptor in oxytocin agonist counter-screen; AID 434991; CHO-V1R cells, Fluo-8 calcium fluorescence; activation, % at 3 µM; shares compounds with OXTR ag; 390 tested, 10% active;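 active means mean activation over triplicate exceeds the hit threshold set in the earlier primary screen, cut at about 20% in these data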;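 further: peak over basal fluorescence ratio within a 100 second read; 0% = DMSO alone and 100% = 3 nM vasopressin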
OXTR pot confirm – confirmation of human oxytocin receptor potentiators. CHO-OTR cells, Fluo-8 calcium fluorescence, potentiation; scaled from low-dose to maximal oxytocin. shares compounds with OXTR potentiator. activation, % at 3 µM. 180 tested, under 10 active. AID 434985;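 active means mean percent activation over triplicates above a cutoff set from solvent-only control plates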;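 further: compounds tested in the presence of an EC15 dose of oxytocin; 0% = EC15 oxytocin with DMSO and 100% = EC100 oxytocin with DMSO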
V1aR agonist cf – confirmation of human vasopressin V1a receptor agonists; shares compounds with V1R ag counter; CHO-V1R cells, Fluo-8 calcium fluorescence, agonist; activation, % at 3 µM; 180 tested, 20% active;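 active means average activation exceeds primary screen hit cutoff, cut at about 21% in these data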;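 further: peak over basal fluorescence ratio during a 100 s FLIPR read; 0% = DMSO only wells and 100% = 3 nM vasopressin wells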
OXTR counter – OXTR agonism, counter-screen for V1R agonists. shares compounds with V1R ag counter. CHO-OTR cells, Fluo-8 calcium fluorescence, agonist. activation, % at 3 µM. 180 tested, 10% active. AID 434969;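 active means mean activation over three repeats above the cutoff from the earlier oxytocin receptor agonist screen, cut at about 20% in these data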;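 further: peak over minimum fluorescence ratio within a 100 second FLIPR read; 0% = DMSO only wells and 100% = oxytocin high control wells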
OX1R Fluo8 conf – confirmation of human orexin 1 receptor antagonists | CHO/OX1R cells, orexin A calcium Fluo-8 fluorescence | shares compounds with OX1R antag-2 | inhibition, % at 5 µM | 1,100 tested, 38% active; in the data active means inhibition above about 29%;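 further: 0% = agonist challenge alone and 100% = reference antagonist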
CHO Ca counter – counter-screen for OX1R antagonists: effect in parental CHO cells | shares compounds with OX1R antag-2 | parental CHO-K1, ATP-induced calcium, Fluo-8 fluorescence | inhibition, % at 5.6 µM | 1,100 tested, 9.3% active | AID 492965;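 active means inhibition above a per-plate limit, the mean inhibition of that plate's test compounds plus 3 SD, cut at about 25% in these data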;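 further: 0% = ATP challenge with DMSO and 100% = DMSO without ATP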
OX1R HTRF conf – confirmation of human orexin 1 receptor antagonists, HTRF format. OX1R-expressing cells, HTRF antagonist assay. inhibition, % at 6.6 µM. AID 492964. shares compounds with OX1R antag-1. 1,800 tested, 49% active; in the data active means inhibition above about 55%;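 further: CHO cells expressing OX1R stimulated with orexin A at about EC80; 0% = agonist challenge alone and 100% = reference antagonist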
CHO-K1 HTRF cnt – signal in parental CHO-K1 cells, OX1R antagonist counter-screen. 1,800 tested, 48% active. AID 493232. HTRF counterscreen. shares compounds with OX1R antag-1. inhibition, % at 6.6 µM; in the data active means inhibition above about 17%;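 further: 0% = agonist challenge with vehicle and 100% = vehicle alone without agonist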
Active calls of the source: *.

SMILES	OX1R antag-1	OXTR potentiator	OXTR ag	V1R ag counter	CHO parental Ca	OX1R antag-2	others
O=C(N=Nc1c(O)[nH]c(=O)[nH]c1=O)C1COc2ccccc2O1 (stereo not drawn)	2	-16	0	1	3	-2
COc1ccc2[nH]c(C)c(CCNCc3cc(OC)c4c(c3)OCO4)c2c1	7	-4	6	3	-6	-2
Oc1ccc(C2NCc3ccccc3-n3cccc32)cc1Cl (stereo not drawn)	23	-23	28*	17	3	0	OXTR agonist cf=10;V1R ag counter 3x=2;OX1R Fluo8 conf=0;CHO Ca counter=-10
O=C1NC(=O)N(c2ccc3c(c2)OCO3)C(=O)/C1=C/c1ccc(N2CCCC2)o1	92*	0	9	10	2	-2	OX1R HTRF conf=46;CHO-K1 HTRF cnt=75*
O=c1[nH]c(=S)[nH]c(O)c1N=Nc1ccc(SC(F)F)cc1	36	-8	0	1	0	-14
COc1ccccc1NC(=O)COC(=O)c1cn(C)c2ccccc12	54*	-2	-1	1	-3	47*	OX1R Fluo8 conf=-1;CHO Ca counter=-12;OX1R HTRF conf=26;CHO-K1 HTRF cnt=-1
Cc1ccc2c(c1)C1CN(C)CCC1N2C(=O)Nc1cccc(Cl)c1 (stereo not drawn)	8	-12	30*	20	28	21	OXTR agonist cf=8;V1R ag counter 3x=5
CC(=O)O[C@H]1[C@H]2O[C@]23[C@@H]2CC[C@]4(O)C[C@@H](O)CC[C@]4(C)C2CC[C@]3(C)[C@H]1c1ccc(=O)oc1 (stereo partly drawn)	1	0	0	0	-8	-5
C[C@@H]1CCC2[C@@H](C)C(=O)O[C@@H]3OC4(C)CCC1[C@@]23OO4 (stereo partly drawn)	8	2	1	0	-3	-7
COc1ccccc1C(=O)Nc1ccc2c(c1)CC1(C(=O)N(C)C(=O)N(C)C1=O)C1CCCN21 (stereo not drawn)	67*	-3	0	0	-15	29	OX1R Fluo8 conf=43*;CHO Ca counter=-4;OX1R HTRF conf=90*;CHO-K1 HTRF cnt=20*
CN1CCN(c2ccc([N+](=O)[O-])c(SCCO)c2)CC1	68	12*	4	0	-17	-40	OXTR pot confirm=-8
COc1ccc(C(c2ccc(OC)cc2)C(Cl)(Cl)Cl)cc1	24	-8	0	0	-32	19
CCOc1cc2c(cc1OCC)-n1cccc1C(c1cc(C)c(OC)cc1C)NC2 (stereo not drawn)	-3	-5	2	29*	-30	-27	V1aR agonist cf=0;OXTR counter=0
O=c1[nH]c(O)c(N=Nc2ccc([N+](=O)[O-])cc2)c(=O)[nH]1	89*	-6	0	0	2	-25	OX1R HTRF conf=62*;CHO-K1 HTRF cnt=99*
COc1ccc(C(c2c(O)c3ccccc3oc2=O)c2c(C)n(C)n(-c3ccccc3)c2=O)cc1 (stereo not drawn)	23	12*	-1	-1	-14	-9	OXTR pot confirm=-10
CN1CCc2nc(SCc3cccc(Br)c3)c(C#N)cc2C1	13	-5	-1	0	-4	-35
Oc1ccc2c3c1O[C@H]1c4oc5ccccc5c4C[C@@]4(O)[C@@H](C2)N(CC2CC2)CC[C@]314	18	-5	1	2	-9	-14
Clc1cc(Cl)c(-c2cc(Cl)c(Cl)cc2Cl)cc1Cl	1	-5	0	1	-5	3
O=C1NC(=O)N(c2ccc3c(c2)OCO3)C(=O)/C1=C/c1ccc(N2CCCCC2)o1	61*	-10	13	11	-2	-5
CCC(=NCCOc1ccc(Cl)cc1)c1c(O)n(C)c(=O)n(C)c1=O	19	-22	13	11	50*	54*
CCOc1ccc(-n2c(-c3ccoc3)nc3ccccc3c2=O)cc1	22	3	0	0	-13	-21
O=c1[nH]c(O)c(N=Nc2ccc(S(=O)(=O)N3CCOCC3)cc2)c(=O)[nH]1	44	5	1	0	-7	5
CN(C)c1ccc(/C=C/[N+](=O)[O-])cc1	58*	-6	18	29*	6	14	V1aR agonist cf=38*;OXTR counter=24*
CC1(C)OC(c2ccccc2)=C/C(=C/C=C2C(=O)NC(=O)NC2=O)O1	25	-17	11	22*	6	22	V1aR agonist cf=37*;OXTR counter=25*
CNc1ccc2nc3ccccc3[n+](C)c2c1	94*	-8	4	3	6	-8	OX1R HTRF conf=66*;CHO-K1 HTRF cnt=145*
SMILES	OX1R antag-1	OXTR potentiator	OXTR ag	V1R ag counter	CHO parental Ca	OX1R antag-2	others
Cn1c(O)c(/C=C2\N=c3ccccc3=C2CCNC(=S)NC2CC2)c(=O)n(C)c1=O	4	-14	0	1	-14	-7
COc1ccc(-c2nc3ccc(C(=O)N4CCC5(CC4)OCCO5)cc3nc2-c2ccc(OC)cc2)cc1	11	-8	-1	1	-1	2
CCOC(=O)c1c(N)n(CCCOC(=O)c2ccco2)c2nc3ccccc3nc12	83*	-5	-1	0	-6	-11	OX1R HTRF conf=36;CHO-K1 HTRF cnt=22*
NC(N)=Nc1ccc2[nH]c3c(c2c1)C[C@@]1(O)[C@H]2Cc4ccc(O)c5c4[C@@]1(CCN2CC1CC1)C3O5 (stereo partly drawn)	3	3	2	1	-10	-2
COc1ccc(-[n+]2c(-c3ccccc3)cc(-c3ccccc3)cc2-c2ccccc2)cc1	25	-7	1	0	22	1
CCCCn1c(=O)c(C(=O)NCc2ccccc2Cl)c(O)c2ccccc21	4	-23	38*	0	-15	-6	OXTR agonist cf=0;V1R ag counter 3x=1
N/C(=N\[N+](=O)[O-])N1CCN(C(=O)Oc2ccccc2)CC1	6	-7	-1	0	-1	10
